Pf Dd2 growth: inhibitors of Plasmodium falciparum Dd2 growth. P. falciparum Dd2 growth, SYBR Green, 72 h; active compounds read low. activity change, % at 10 µM. 94,000 compounds, 2.3% hits. AID 1159554; in the data active = activity change below about -80%; inconclusive = no clear call, values can overlap the other calls
T cruzi growth-1: inhibitors of T. cruzi proliferation; T. cruzi beta-gal in NIH3T3, GalScreen luminescence, 90 h; inhibition, % at 8.34 µM; 77,000 compounds, 5.9% hits;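 active = mean inhibition above about 93%, with at least 55% of replicates each passing it, limit read from the data, passing the limit was not always enough; inconclusive = only one of those two conditions holds; inactive = neither condition holds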
KDM4C inh: inhibitors of human demethylase GASC-1 KDM4C | 96,000 compounds, 0.15% hits | inhibition, % at 12.5 µM | GST-KDM4C 2-372, H3K9me3 peptide, LANCE TR-FRET;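 active = mean replicate inhibition above about 25%, with at least 55% of replicates also reaching it, limit read from the data, passing the limit was not always enough; inconclusive = only one of those two conditions met; inactive = neither condition met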
Target sequence (Q9H3R0 2-372 limits assumed): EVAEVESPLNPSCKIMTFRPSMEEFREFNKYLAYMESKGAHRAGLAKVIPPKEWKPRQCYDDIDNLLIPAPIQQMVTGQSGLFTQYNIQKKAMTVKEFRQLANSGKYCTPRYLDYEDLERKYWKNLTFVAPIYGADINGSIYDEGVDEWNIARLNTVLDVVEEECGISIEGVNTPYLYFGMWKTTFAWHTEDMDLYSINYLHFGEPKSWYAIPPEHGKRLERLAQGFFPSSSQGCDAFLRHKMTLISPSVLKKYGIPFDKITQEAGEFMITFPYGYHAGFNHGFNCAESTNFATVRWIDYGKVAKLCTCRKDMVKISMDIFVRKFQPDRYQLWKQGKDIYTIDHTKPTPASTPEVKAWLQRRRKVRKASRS
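System: N-terminal GST-fused human GASC-1 (KDM4C) fragment, residues 2-372; amount: enzyme final amount 10 nM; incubation: reaction 30 min RT, detection step 1 h RT; medium: HEPES buffer, pH 7.5, plus ascorbate; technique: LANCE TR-FRET, Eu antibody, ULight-streptavidin, EDTA, ex 340 nm, em 618/671 nm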
IDH1 mut inh: IDH1 R132H (human) inhibition; 70,000 compounds, 0.18% hits; AID 624101; inhibition, % at 10 µM; IDH1 R132H reductase, diaphorase/resazurin fluorescence, 60 min; O75874; in the data active = inhibition above about 34%; inconclusive = no clear call, values can overlap the other calls; inactive = below about 11%
Target sequence (O75874 whole entry R132H): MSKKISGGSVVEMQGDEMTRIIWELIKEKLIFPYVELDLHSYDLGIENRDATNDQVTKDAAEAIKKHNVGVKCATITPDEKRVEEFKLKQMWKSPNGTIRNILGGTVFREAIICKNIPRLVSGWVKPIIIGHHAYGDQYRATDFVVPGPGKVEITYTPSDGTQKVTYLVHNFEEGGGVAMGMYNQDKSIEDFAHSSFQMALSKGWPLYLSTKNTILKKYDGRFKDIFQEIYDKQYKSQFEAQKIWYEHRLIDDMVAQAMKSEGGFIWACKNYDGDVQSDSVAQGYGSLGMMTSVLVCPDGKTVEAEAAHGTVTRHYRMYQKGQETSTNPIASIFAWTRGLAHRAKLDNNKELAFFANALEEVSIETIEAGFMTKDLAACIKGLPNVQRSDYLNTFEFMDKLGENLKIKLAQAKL
T cruzi growth-2: Trypanosoma cruzi proliferation inhibition | shares compounds with T cruzi growth-1 | inhibition, % at 8.35 µM | T. cruzi beta-gal in NIH3T3, GalScreen luminescence, 90 h | AID 651739 | 5,600 compounds, 72% hits;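 active = mean replicate inhibition above about 95% and at least 55% of replicates individually reaching it, limit read from the data; inconclusive = only one of the two criteria is met; inactive = neither criterion is met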
T cruzi growth-3: inhibitors of T. cruzi proliferation; shares compounds with T cruzi growth-1; T. cruzi beta-gal in NIH3T3, GalScreen luminescence, 90 h; inhibition, % at 2.09 µM; 5,600 compounds, 21% hits;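 active = mean inhibition above about 95%, with at least 55% of replicates also reaching it, limit read from the data; inconclusive = meets just one of the two conditions; inactive = meets neither condition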
3T3 cytotox: cytotoxicity in mouse NIH/3T3 fibroblasts | shares compounds with T cruzi growth-1 | NIH/3T3 viability, CellTiter-Glo ATP luminescence, 90 h | cytotoxicity (signal decrease), % at 8.35 µM | 5,600 compounds, 14% hits;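 active = mean signal decrease across replicates above about 35% based on untreated-well scatter, with enough replicates individually passing, limit read from the data; inconclusive = no rule stated though some were filed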
3T3 cytotox 2: cytotoxicity in mouse NIH/3T3 fibroblasts | shares compounds with T cruzi growth-1 | NIH/3T3 viability, CellTiter-Glo ATP luminescence, 90 h | inhibition, % at 24.9 µM | 5,600 compounds, 56% hits | AID 651744;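 active = mean loss of cell viability signal at or above a set limit, and enough replicates individually reaching it; inconclusive = meets only the mean limit or only the replicate share; inactive = meets neither condition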
Of the large screens only hits and unclear results are named; the others gave an inactive call (follow-up assays come after a bar, where shown). A selection: hits, their analogues and other compounds. The true share with any hit is near 5.8%.

O=C(C1CCCCC1)N1C[C@H]2[C@@H](c3ccccc31)[C@@H](CO)N2Cc1ccccc1Cl	T cruzi growth-1 101 (no result: IDH1 mut inh) | T cruzi growth-2 103 | T cruzi growth-3 inactive | 3T3 cytotox inactive | 3T3 cytotox 2 inactive
CC(C)CC#Cc1ccc2c(c1)O[C@H](CN(C)C(=O)C1CCC1)[C@@H](C)CN([C@H](C)CO)S2(=O)=O	none (no result: IDH1 mut inh)
C[C@@H]1CCCCO[C@@H](CN(C)Cc2ccc(C(=O)O)cc2)[C@@H](C)CN([C@@H](C)CO)C(=O)c2cc(NC(=O)C3CCCCC3)ccc2O1	none
Cc1cccc(S(=O)(=O)N(C)C[C@H]2OCc3ccccc3-c3c(n(C)c4ccccc34)C(=O)N([C@H](C)CO)C[C@@H]2C)c1	none (no result: IDH1 mut inh)
COc1cccc(-c2ccc3c(c2)O[C@@H](CN(C)C(=O)C2CCC2)[C@@H](C)CN([C@@H](C)CO)S3(=O)=O)c1	none (no result: IDH1 mut inh)
C[C@H]1CN([C@@H](C)CO)S(=O)(=O)c2ccc(-c3ccncc3)cc2O[C@H]1CN(C)Cc1ccccc1	none
O=C(NCCCN1CCOCC1)C1CC(c2ccc(Cl)c(Cl)c2)=NO1 (configuration not stated)	none (no result: Pf Dd2 growth, T cruzi growth-1, KDM4C inh)
C[C@H](CO)N1C[C@H](C)[C@H](CN(C)Cc2ccccc2)OCCCC[C@H](C)Oc2ccc(NC(=O)Nc3ccc(F)cc3)cc2C1=O	T cruzi growth-1 inconclusive (no result: IDH1 mut inh) | T cruzi growth-2 97 | T cruzi growth-3 114 | 3T3 cytotox inactive | 3T3 cytotox 2 104
CC(C)CC#Cc1ccc2c(c1)O[C@@H](CN(C)CC1CCOCC1)[C@@H](C)CN([C@@H](C)CO)S2(=O)=O	T cruzi growth-1 inconclusive | T cruzi growth-2 110.3 | T cruzi growth-3 inconclusive | 3T3 cytotox inactive | 3T3 cytotox 2 105.1
COc1ccc(CN(C)C[C@H]2Oc3ccc(NS(=O)(=O)c4ccc(OC)cc4)cc3CC(=O)N([C@H](C)CO)C[C@H]2C)cc1	none (no result: IDH1 mut inh)
CCOC(=O)COc1ccc(-c2nc3c([nH]2)c(=O)n(C)c(=O)n3C)cc1OC	none (no result: Pf Dd2 growth, T cruzi growth-1, KDM4C inh)
O=c1[nH]cnc2c1cnn2Cc1ccc(Cl)cc1	none (no result: Pf Dd2 growth, T cruzi growth-1, KDM4C inh)
C[C@H](CO)N1C[C@H](C)[C@@H](CN(C)Cc2ccc(Oc3ccccc3)cc2)Oc2ccc(NC(=O)Nc3cccc4ccccc34)cc2C1=O	T cruzi growth-1 117 (no result: IDH1 mut inh) | T cruzi growth-2 99 | T cruzi growth-3 inactive | 3T3 cytotox inconclusive | 3T3 cytotox 2 inactive
C[C@H](CO)N1C[C@H](C)[C@H](CN(C)CC2CCCCC2)Oc2ccc(NC(=O)Cc3ccccc3)cc2C1=O	none (no result: IDH1 mut inh)
C[C@H](CO)N1C[C@H](C)[C@@H](CN(C)C(=O)Nc2cccc(Cl)c2Cl)OCc2ccccc2-c2c(n(C)c3ccccc23)C1=O	none (no result: T cruzi growth-1, IDH1 mut inh)
COc1ccc(NC(=O)Nc2ccc3c(c2)C(=O)N([C@H](C)CO)C[C@@H](C)[C@H](CN(C)C(=O)NC2CCCCC2)OCCCC[C@@H](C)O3)cc1	T cruzi growth-1 100 (no result: IDH1 mut inh) | T cruzi growth-2 107 | T cruzi growth-3 inactive | 3T3 cytotox inactive | 3T3 cytotox 2 inactive
C[C@@H]1CCCCO[C@@H](CN(C)C)[C@H](C)CN([C@H](C)CO)C(=O)c2cc(NC(=O)CCCCCC(=O)Nc3ccccc3N)ccc2O1	none (no result: IDH1 mut inh)
COc1ccc(CN(C)C[C@@H]2Oc3ccc(NS(=O)(=O)c4ccc(OC)cc4)cc3CC(=O)N([C@H](C)CO)C[C@H]2C)cc1	T cruzi growth-1 104.5 | T cruzi growth-2 103.4 | T cruzi growth-3 inactive | 3T3 cytotox inactive | 3T3 cytotox 2 inactive
CO[C@@H]1CN(C)C(=O)c2cc(NS(C)(=O)=O)ccc2OC[C@H](C)N(C(=O)CC2CC2)C[C@H]1C	none
CS(=O)(=O)N(CC(=O)Nc1ccccc1-c1ccccc1)c1ccccc1Cl	none (no result: Pf Dd2 growth, T cruzi growth-1, KDM4C inh)
O=S(=O)(c1ccc(F)cc1)N1CCCCN2[C@H](CO)[C@@H](c3ccc(-c4ccccc4F)cc3)[C@H]2C1	none (no result: KDM4C inh, IDH1 mut inh)
C[C@H](CO)N1C[C@H](C)[C@H](CN(C)Cc2ccc(C(F)(F)F)cc2)Oc2ccc(NC(=O)Cc3cn(C)c4ccccc34)cc2C1=O	none
CO[C@H]1C=C[C@@](C)(O)/C=C/C(=O)O[C@H](C)[C@@H](C)CC/C=C\1C	none (no result: Pf Dd2 growth, T cruzi growth-1, KDM4C inh)
OC[C@@H]1[C@H](c2ccc(C#CC3CCCC3)cc2)[C@H]2CN(CCC(F)(F)F)CCCCN12	Pf Dd2 growth inconclusive, T cruzi growth-1 101 (no result: IDH1 mut inh) | T cruzi growth-2 inactive | T cruzi growth-3 109 | 3T3 cytotox 58 | 3T3 cytotox 2 105
C[C@H](CO)N1C[C@H](C)[C@H](CN(C)S(=O)(=O)c2ccccc2F)OCc2ccccc2-c2c(n(C)c3ccccc23)C1=O	Pf Dd2 growth -87, T cruzi growth-1 99 | T cruzi growth-2 104 | T cruzi growth-3 inactive | 3T3 cytotox 44 | 3T3 cytotox 2 97
C[C@@H]1CN([C@H](C)CO)C(=O)c2cc(NC(=O)Nc3cccc4ccccc34)ccc2O[C@H]1CN(C)Cc1ccc(Cl)c(Cl)c1	T cruzi growth-1 102 | T cruzi growth-2 102 | T cruzi growth-3 96 | 3T3 cytotox 43 | 3T3 cytotox 2 29
CNC[C@@H]1Oc2ncc(C#CCC3CCCC3)cc2C(=O)N([C@H](C)CO)C[C@@H]1C	none
C[C@@H]1CCCCO[C@@H](CN(C)C(=O)Nc2ccccc2)[C@H](C)CN([C@H](C)CO)C(=O)c2cc(NC(=O)NC3CCCCC3)ccc2O1	T cruzi growth-1 105 | T cruzi growth-2 101 | T cruzi growth-3 inactive | 3T3 cytotox inactive | 3T3 cytotox 2 inactive
COc1ccc(NC(=O)Nc2ccc3c(c2)C(=O)N([C@H](C)CO)C[C@@H](C)[C@H](CN(C)Cc2ccccc2)OCCCC[C@H](C)O3)cc1	none
COc1ccc(S(=O)(=O)Nc2ccc3c(c2)CC(=O)N([C@H](C)CO)C[C@@H](C)[C@H](CN(C)Cc2ccc(C(F)(F)F)cc2)O3)cc1	T cruzi growth-1 inconclusive | T cruzi growth-2 101.9 | T cruzi growth-3 inactive | 3T3 cytotox inactive | 3T3 cytotox 2 58.8
O=C(Nc1ccc(F)cc1)N1C[C@H]2[C@@H](c3ccccc31)[C@@H](CO)N2Cc1ccccc1Cl	T cruzi growth-1 inconclusive (no result: IDH1 mut inh) | T cruzi growth-2 101 | T cruzi growth-3 inactive | 3T3 cytotox inactive | 3T3 cytotox 2 inactive
C[C@H](CO)N1C[C@H](C)[C@H](CN(C)S(=O)(=O)c2cccs2)OCCCC[C@H](C)Oc2ccc(NC(=O)Nc3ccc(F)cc3)cc2C1=O	none
C[C@H]1CN([C@@H](C)CO)C(=O)c2cccc(NC(=O)c3ccncc3)c2O[C@H]1CN(C)Cc1ccc2c(c1)OCO2	T cruzi growth-1 97 | T cruzi growth-2 108 | T cruzi growth-3 inactive | 3T3 cytotox inactive | 3T3 cytotox 2 inconclusive
C[C@@H]1CCCCO[C@@H](CN(C)Cc2ccc(C(F)(F)F)cc2)[C@@H](C)CN([C@H](C)CO)C(=O)c2cc(NS(=O)(=O)c3ccc(Cl)cc3)ccc2O1	T cruzi growth-1 108 (no result: IDH1 mut inh) | T cruzi growth-2 95 | T cruzi growth-3 110 | 3T3 cytotox inactive | 3T3 cytotox 2 102
